The results in this text go back to ChEMBL document CHEMBL2321794, “Evaluation of difluoromethyl ketones as agonists of the γ-aminobutyric acid type B (GABAB) receptor” (J Med Chem, 2013).

In data set [1] the target is GABA-A receptor; alpha-1/beta-2/gamma-2 (Rattus norvegicus, UniProt P18508+P62813+P63138). Put plainly: Agonist activity at rat GABA-A alpha1beta2gamma2 receptor expressed in human TSA201 cells by whole cell voltage-clamp method. The class given is cell-based. Put shortly: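 Whole-cell voltage clamp at rt, holding potential −60 mV, in tsA201 cells transiently transfected (calcium phosphate) with rat α1, β2, γ2s subunits plus GFP (1:1:5:1); recorded the day after replating. Compounds applied at 100 μM via gap-free protocol; currents compared with response to 100 μM GABA. Intracellular NMDG-Cl/CsCl pH 7.2; extracellular NaCl/HEPES pH 7.4; 1 kHz filtering and sampling.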

For another data set, the system named is HEK293. The data set can be described thus: Cytotoxicity against HEK293 cells expressing human GABA-B B1/B2 receptor gene after 3 hrs by MTS assay. The class given is cell-based. The following applies: hek293, 3 h. Put shortly: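 MTS viability in HEK293 cells stably expressing human GABA-B1/B2 with Cre-luc reporter: about 65000 cells/well plated overnight, treated 3 h at 37 °C, 5% CO2 in Optimem, in triplicate. CellTiter Aqueous One reagent then added for 1.5 h; absorbance read at 490 nm.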

The target in another data set is GABA-B receptor (Homo sapiens, UniProt O75899+Q9UBS5). The data set can be described thus: Agonist activity at human GABA-B B1/B2 receptor expressed in HEK293 cells assessed as inhibition of forskolin-stimulated cAMP accumulation after 3 hrs by luciferase reporter gene assay. The class given is functional, cell-based. In general terms: Changes in cAMP serve as a functional read-out for many G protein-coupled receptors.

The test system of data set [2] is Mus musculus. Put plainly: Anxiolytic activity in high alcohol preferring-2 mouse assessed as reduction of startle response under light and noise condition at 12.5 mg/kg, ip treated 25 mins prior to test. The class given is functional, organism-based. The arrangement: dose 12.5 mg/kg. A digest of the protocol: (§1)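 Experimentally naive HAP2 mice (16 male, 16 female, 316–332 days old). Given ip at 10 mL/kg in 10% DMSO/45% (w/v) 2-hydroxypropyl-β-cyclodextrin in distilled water, 25 min before the test. Conditioning 24 h prior: 40 trials of 30 s, 7 W light paired with 0.5 s, 0.8 mA foot shock at 2 min intervals. Startle force in grams excluding body weight, 70–71 dB background, sexes pooled.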

The subject of data set [3] is Mus musculus. Put plainly: Anxiolytic activity in high alcohol preferring-2 mouse assessed as reduction of startle response under noise alone condition at 12.5 mg/kg, ip treated 25 mins prior to test. The class given is functional, organism-based. The arrangement: dose 12.5 mg/kg. Put shortly: as §1
Data set [4] relates to Mus musculus. Put plainly: Anxiolytic activity in high alcohol preferring-2 mouse assessed as reduction of startle response under light and noise condition at 7.5 mg/kg, ip treated 25 mins prior to test. The class given is functional. The note with it: route intraperitoneal. A digest of the protocol:
(§2)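 Male and female HAP2 mice (7 of each, 133–142 days old) with prior startle testing, prepulse testing and vehicle or drug injections, followed by a 15-day washout and counterbalancing. Dosed ip (10 mL/kg, distilled water vehicle) 25 min before the test session. Light (30 s, 7 W) was paired with foot shock (0.5 s, 0.8 mA; 40 trials) 24 h earlier. Startle force in grams, sexes pooled, mean ± SEM.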

Data set [5] relates to Mus musculus. The data set can be described thus: Anxiolytic activity in high alcohol preferring-2 mouse assessed as reduction of startle response under noise alone condition at 7.5 mg/kg, ip treated 25 mins prior to test. The class given is functional. The note with it: route intraperitoneal. A digest of the protocol:
as §2

Data set [6] concerns Mus musculus. Put plainly: Anxiolytic activity in high alcohol preferring-2 mouse assessed as reduction of startle response under light and noise condition at 36 mg/kg, ip treated 25 mins prior to test. The class given is functional, organism-based. Set-up: dose 36 mg/kg. A digest of the protocol:
(§3)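 HAP2 mice, experimentally naive (16 male, 16 female, 316–332 days old), given compound ip at 10 mL/kg in 10% DMSO/45% (w/v) 2-hydroxypropyl-β-cyclodextrin in water, 25 min before test. Conditioning: 40 trials of 30 s light paired with 0.5 s, 0.8 mA foot shock; test 24 h later. Startle force in grams on noise-alone and light + noise trials, 70–71 dB background; sexes pooled.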

Data set [7] relates to Mus musculus. Put plainly: Anxiolytic activity in high alcohol preferring-2 mouse assessed as reduction of startle response under noise alone condition at 36 mg/kg, ip treated 25 mins prior to test. The class given is functional, organism-based. The arrangement: dose 36 mg/kg. A digest of the protocol: as §3
In data set [8] the target is T1, GABA-A receptor; alpha-1/beta-2/gamma-2 (Rattus norvegicus) (UniProt P18508+P62813+P63138). The data set can be described thus: Agonist activity at rat GABA-Aalpha1beta2gamma2 activity expressed in human TSA201 cells assessed as potentiation of 100 uM GABA-induced current amplitude at 100 uM by whole cell voltage-clamp method. The class given is cell-based. A digest of the protocol:
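Same whole-cell clamp setup (rat α1β2γ2s in tsA201, −60 mV, rt): 100 μM GABA, near-saturating, co-applied with 100 μM compound versus GABA alone; normalized current amplitude, mean ± SE, N = 5.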

Data set [9] deals with T1, GABA-A receptor; alpha-1/beta-2/gamma-2 (Rattus norvegicus). Put plainly: Agonist activity at rat GABA-Aalpha1beta2gamma2 activity expressed in human TSA201 cells assessed as potentiation of 1 uM GABA-induced current amplitude at 100 uM by whole cell voltage-clamp method. The class given is cell-based. Put shortly: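 Modulation test on tsA201 cells expressing rat α1β2γ2s GABA-A receptor under whole-cell voltage clamp at −60 mV, rt: 1 μM GABA applied alone or simultaneously with 100 μM compound; current amplitude normalized, mean ± SE, N = 5 cells.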

Structures are written as SMILES. Active and inactive are the calls of the source. No cut-off for these calls is given here.

Sequence of GABA-A receptor; alpha-1/beta-2/gamma-2 (P18508 whole entry): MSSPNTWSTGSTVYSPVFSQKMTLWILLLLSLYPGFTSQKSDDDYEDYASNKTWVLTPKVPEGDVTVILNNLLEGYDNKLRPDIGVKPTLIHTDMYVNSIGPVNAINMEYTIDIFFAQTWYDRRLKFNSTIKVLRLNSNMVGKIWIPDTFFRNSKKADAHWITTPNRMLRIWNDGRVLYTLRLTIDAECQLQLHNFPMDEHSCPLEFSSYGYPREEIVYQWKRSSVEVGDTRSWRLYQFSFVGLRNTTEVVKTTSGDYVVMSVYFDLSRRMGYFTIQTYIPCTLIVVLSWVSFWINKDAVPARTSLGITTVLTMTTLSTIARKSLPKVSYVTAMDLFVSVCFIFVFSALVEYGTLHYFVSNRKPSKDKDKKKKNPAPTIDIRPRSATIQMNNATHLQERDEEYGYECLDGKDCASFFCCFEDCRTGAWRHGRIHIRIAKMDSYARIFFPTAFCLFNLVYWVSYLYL
Sequence of GABA-A receptor; alpha-1/beta-2/gamma-2 (P62813 whole entry): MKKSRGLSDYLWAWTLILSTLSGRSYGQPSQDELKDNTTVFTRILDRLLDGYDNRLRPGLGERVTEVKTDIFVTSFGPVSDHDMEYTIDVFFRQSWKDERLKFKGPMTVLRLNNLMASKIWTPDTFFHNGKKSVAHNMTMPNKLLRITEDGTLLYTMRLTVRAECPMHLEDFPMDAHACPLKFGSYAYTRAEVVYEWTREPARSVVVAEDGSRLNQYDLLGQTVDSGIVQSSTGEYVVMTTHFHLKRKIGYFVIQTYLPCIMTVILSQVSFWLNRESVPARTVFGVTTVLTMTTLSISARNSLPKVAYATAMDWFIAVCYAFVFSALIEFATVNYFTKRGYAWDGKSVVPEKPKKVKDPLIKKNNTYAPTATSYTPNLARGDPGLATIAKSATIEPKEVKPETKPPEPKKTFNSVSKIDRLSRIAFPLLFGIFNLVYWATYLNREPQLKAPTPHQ
Sequence of GABA-A receptor; alpha-1/beta-2/gamma-2 (P63138 whole entry): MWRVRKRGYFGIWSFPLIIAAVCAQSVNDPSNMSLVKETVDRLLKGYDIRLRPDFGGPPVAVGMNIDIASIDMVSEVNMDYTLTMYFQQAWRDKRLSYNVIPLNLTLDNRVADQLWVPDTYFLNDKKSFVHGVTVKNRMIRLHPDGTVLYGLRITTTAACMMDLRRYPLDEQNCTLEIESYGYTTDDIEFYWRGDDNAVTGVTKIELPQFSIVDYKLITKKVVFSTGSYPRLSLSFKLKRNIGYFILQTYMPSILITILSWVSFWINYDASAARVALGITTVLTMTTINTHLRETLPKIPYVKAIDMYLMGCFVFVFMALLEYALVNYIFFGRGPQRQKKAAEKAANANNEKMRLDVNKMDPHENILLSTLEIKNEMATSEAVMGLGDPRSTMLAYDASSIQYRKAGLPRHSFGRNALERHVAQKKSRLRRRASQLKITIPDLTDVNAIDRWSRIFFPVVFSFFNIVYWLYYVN
Sequence of GABA-B receptor (Q9UBS5 whole entry): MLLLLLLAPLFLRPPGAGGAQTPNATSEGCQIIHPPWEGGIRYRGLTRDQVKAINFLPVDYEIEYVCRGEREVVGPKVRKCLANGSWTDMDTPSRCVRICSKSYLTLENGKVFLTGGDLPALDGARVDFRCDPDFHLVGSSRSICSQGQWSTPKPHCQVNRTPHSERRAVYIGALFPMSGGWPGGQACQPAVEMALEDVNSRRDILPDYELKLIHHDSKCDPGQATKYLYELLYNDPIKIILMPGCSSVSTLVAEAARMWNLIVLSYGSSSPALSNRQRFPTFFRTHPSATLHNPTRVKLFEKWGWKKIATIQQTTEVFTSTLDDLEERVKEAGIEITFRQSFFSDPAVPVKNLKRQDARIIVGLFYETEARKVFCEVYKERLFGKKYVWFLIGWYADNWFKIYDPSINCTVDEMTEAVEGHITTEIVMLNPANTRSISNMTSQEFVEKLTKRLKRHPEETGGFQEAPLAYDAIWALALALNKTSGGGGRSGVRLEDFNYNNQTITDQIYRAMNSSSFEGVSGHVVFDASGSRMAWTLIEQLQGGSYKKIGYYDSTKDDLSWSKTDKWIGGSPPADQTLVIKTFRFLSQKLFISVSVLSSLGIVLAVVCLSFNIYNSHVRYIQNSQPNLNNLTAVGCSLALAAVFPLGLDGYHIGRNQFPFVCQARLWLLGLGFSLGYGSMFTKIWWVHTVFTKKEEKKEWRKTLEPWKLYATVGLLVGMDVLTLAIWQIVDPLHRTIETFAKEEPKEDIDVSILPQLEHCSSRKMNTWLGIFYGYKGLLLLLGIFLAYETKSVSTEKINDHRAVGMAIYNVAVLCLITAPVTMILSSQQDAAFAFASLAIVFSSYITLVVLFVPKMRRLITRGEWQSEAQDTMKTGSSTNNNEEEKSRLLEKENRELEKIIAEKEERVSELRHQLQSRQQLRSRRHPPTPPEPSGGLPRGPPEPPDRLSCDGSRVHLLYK
Sequence of GABA-B receptor (O75899 whole entry): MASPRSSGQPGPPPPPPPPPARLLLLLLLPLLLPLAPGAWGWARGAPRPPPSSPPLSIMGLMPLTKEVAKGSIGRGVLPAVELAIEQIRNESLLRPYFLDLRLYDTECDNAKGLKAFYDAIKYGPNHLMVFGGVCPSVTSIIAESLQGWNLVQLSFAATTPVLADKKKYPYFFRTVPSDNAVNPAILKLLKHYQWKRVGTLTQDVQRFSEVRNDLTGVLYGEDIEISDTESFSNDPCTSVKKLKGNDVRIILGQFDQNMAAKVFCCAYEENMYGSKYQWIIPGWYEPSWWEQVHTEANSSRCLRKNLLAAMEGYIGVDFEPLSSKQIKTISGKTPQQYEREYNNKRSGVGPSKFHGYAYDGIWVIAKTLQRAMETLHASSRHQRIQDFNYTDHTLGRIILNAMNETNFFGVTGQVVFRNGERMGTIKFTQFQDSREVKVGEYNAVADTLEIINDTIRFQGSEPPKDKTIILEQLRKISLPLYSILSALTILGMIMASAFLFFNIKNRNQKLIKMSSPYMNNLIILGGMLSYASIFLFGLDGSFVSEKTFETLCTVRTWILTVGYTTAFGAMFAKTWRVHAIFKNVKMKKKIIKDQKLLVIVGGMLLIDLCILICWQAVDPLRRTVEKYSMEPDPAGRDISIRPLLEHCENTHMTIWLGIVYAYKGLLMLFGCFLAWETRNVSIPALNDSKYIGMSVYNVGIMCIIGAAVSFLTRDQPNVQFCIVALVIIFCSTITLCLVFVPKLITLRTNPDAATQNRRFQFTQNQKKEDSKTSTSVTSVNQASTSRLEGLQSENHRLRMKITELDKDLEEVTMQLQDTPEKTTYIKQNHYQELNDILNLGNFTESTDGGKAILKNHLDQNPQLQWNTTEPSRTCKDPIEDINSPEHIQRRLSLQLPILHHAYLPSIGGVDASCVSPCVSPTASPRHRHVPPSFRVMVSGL

In turn, `CC(=O)c1ccc(C(O)C(F)(F)C(=O)C23CC4CC(CC(C4)C2)C3)cc1` (racemic) [listing 1 of 2 here] displayed an EC50 in data set [1] of over 100 µM.
Regarding `CC1(C)C2CCC(C(O)C(F)(F)C(=O)c3ccc4c(c3)OCO4)C1C2` (racemic), the Activity result in the data set with HEK293 is on record as “Toxic”.
In data set [1], `COc1ccc(C(O)C(F)(F)C(=O)c2ccc3ccccc3c2)cc1` (racemic) came in with an EC50 of over 100 µM.
Take `O=C(C12CC3CC(CC(C3)C1)C2)C(F)(F)C(O)/C=C/c1ccccc1` (racemic): the figures for the EC50 (in data set [1]; on GABA-B receptor) were over 100 µM and 40 µM, respectively.
`CC(=O)c1ccc(C(O)CC(=O)C23CC4CC(CC(C4)C2)C3)cc1` (racemic): the concentration giving a half-maximal response (EC50) on GABA-B receptor is over 100 µM.
Regarding `CC(C)(C)c1cc(C(C)(C)C)c2c(c1)C(O)(C(F)(F)F)C(=O)O2` (racemic), the outcome with Mus musculus [2] and in the data set on Mus musculus [3] was Active. Moreover, the EC50 in data set [1] is over 100 µM.
`NCC(CC(=O)O)c1ccc(Cl)cc1` (racemic) [BACLOFEN]: the Activity came out at 26.3 g in the data set with Mus musculus [4] and 8.1 g in the data set with Mus musculus [5]. In addition, in [1], the EC50 is over 100 µM.
In the case of `CC(=O)c1ccc(C(O)C(F)(F)C(=O)C23CC4CC(CC(C4)C2)C3)cc1` (racemic) [listing 2 of 2 here], the outcome with Mus musculus [6] and with Mus musculus [7] was Active. The outcome in [8] and in data set [9] was inactive.
As to `C/C=C/C=C/C(O)C(F)(F)C(=O)/C=C/CCCC` (racemic), the EC50 on GABA-B receptor is over 100 µM.
For the molecule `CC(=O)c1ccc(C(O)C(F)(F)C(=O)C23CC4CC(CC(C4)C2)C3)cc1` (stereo unspecified), the Activity entry in the data set on HEK293 is “Non-toxic”.
Turning to `C/C=C/C=C/C(O)C(F)(F)C(=O)c1ccc2ccccc2c1` (racemic), in [1], the EC50 was over 100 µM.
The molecule `O=C(c1ccc2ccccc2c1)C(F)(F)C(O)C1CCCCC1` (racemic) gave a concentration giving a half-maximal response (EC50) in [1] of over 100 µM.
Still for that read-out and setting: the value for `CCC/C=C/C(O)C(F)(F)C(=O)c1ccc2ccccc2c1` (racemic) was over 100 µM.

Broadly, the EC50 is the concentration at which the effect is half-maximal.
